# Kir21 block: Kir2.1 (mouse) channel inhibition; P35561; HEK293-Kir2.1, FluxOR thallium flux fluorescence; stronger effect = lower value; B-score at 10 µM; 310,000 tested, 0.85% active; AID 1672;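 active = fluorescence ratio B-score at or below minus 3 SD of library scores, with starting-brightness B-score within 2 SD, cut at about -4.2 in these data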;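 note: channel flux triggered by added potassium and thallium sulfate stimulus; B-score of peak minus minimum fluorescence over baseline after thallium stimulus; more negative B-score means stronger Kir2.1 block with less thallium influx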
# Target sequence (P35561 whole entry, looked up): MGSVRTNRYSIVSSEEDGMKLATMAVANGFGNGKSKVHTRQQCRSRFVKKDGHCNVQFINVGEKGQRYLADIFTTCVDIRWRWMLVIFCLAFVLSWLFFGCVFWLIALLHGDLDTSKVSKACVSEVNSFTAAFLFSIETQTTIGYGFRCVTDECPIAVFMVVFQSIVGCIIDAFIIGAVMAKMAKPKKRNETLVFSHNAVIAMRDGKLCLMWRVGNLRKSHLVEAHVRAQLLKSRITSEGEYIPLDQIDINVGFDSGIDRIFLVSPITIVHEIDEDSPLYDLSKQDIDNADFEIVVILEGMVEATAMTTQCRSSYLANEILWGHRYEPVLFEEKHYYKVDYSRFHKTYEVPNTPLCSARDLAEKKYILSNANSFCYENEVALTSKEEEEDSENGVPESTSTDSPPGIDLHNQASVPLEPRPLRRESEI
# KCNQ1 pot: human KCNQ1 channel potentiation or activation | P51787 | CHO-K1 KCNQ1, thallium flux FluxOR fluorescence; stronger effect = higher value | B-score at 10 µM | 310,000 tested, 0.35% active | AID 2648;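 active = fluorescence ratio B-score, a plate-corrected score, at least three library SD, with initial intensity B-score within 5 SD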
#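 Material: CHO-K1 cells stably expressing KCNQ1. Medium: assay buffer for compound exposure, DMSO matched across wells. Reagent: K+/Tl+ depolarizing stimulus. Compound dosing: single-concentration screen. Times: 37 °C overnight plating, 90-min dark dye load, 20-min compound pretreatment. Technique: FluxOR Tl+ flux fluorescence.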
# KCNK9 inh: inhibitors of human KCNK9 two-pore domain potassium channel | AID 488922 | 310,000 tested, 1.2% active | Q9NPC2 | B-score at 10 µM | HEK293 KCNK9, FluxOR thallium flux fluorescence; stronger effect = lower value;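 active = ratio B-score over 3 SD below the library mean, with starting fluorescence within 5 SD of its mean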;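 note: negative B-score means less thallium flux so channel inhibition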
# KCNQ1 inh: human KCNQ1 channel inhibition; P51787; CHO-K1 KCNQ1, FluxOR thallium flux fluorescence; stronger effect = higher value; B-score at 10 µM; 310,000 tested, 1.3% active; AID 2642;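 active = compounds whose thallium flux B-score, printed positive for inhibition, exceeds three library SD while starting fluorescence stays within three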;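 note: channel opened by potassium depolarization with thallium stimulus after 20 min compound exposure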
# KCNK3 block: human KCNK3 channel inhibition, primary screen; AID 602410; B-score at 10 µM; CHO-KCNK3 thallium flux, FluxOR fluorescence; stronger effect = lower value; O14649; 340,000 tested, 0.84% active;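 active = B-score under library mean minus 4 SD, starting fluorescence ratio at most library mean plus 5 SD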;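 note: more negative B-score means stronger inhibition of thallium flux through KCNK3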
# hERG rescue: shields human hERG channel from block by proarrhythmic agents; Q12809; CHO-hERG, FluxOR thallium flux, dofetilide IC70 present; activation (rescue from dofetilide block), less the hit threshold, % at 10 µM; 310,000 tested, 0.51% active; AID 1511;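 active = activation above the mean of controls blocked by dofetilide plus 5 SD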;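 note: thallium influx through hERG after potassium depolarization seen as dye fluorescence rise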
# KCNK9 inh conf: human KCNK9 inhibitor confirmation; AID 492992; HEK293 KCNK9 cells, FluxOR thallium flux fluorescence; 4,900 tested, 43% active; inhibition, % at 10 µM; shares compounds with KCNK9 inh;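 active = thallium signal inhibited by more than 5 SD of the compound-free buffer control wells, on both duplicate plates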;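 note: 0% = assay buffer control wells without compound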
# Kir2-1 spec: tests whether KCNK9 modulators also affect mouse Kir2.1; inhibition, % at 10 µM; 4,900 tested, 4% active; shares compounds with KCNK9 inh; AID 492993; Kir2.1 cells, FluxOR thallium flux fluorescence;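 active = thallium signal drop more than 5 SD beyond the mean of the no-compound control wells, seen in both duplicate plates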;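 note: signal is fluorescence rise after thallium addition divided by baseline fluorescence; plate controls were assay buffer only for no effect and full block by chlorpromazine control for full effect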
# KCNK9 uninduced: second check of KCNK9 modulator effects in non-induced HEK293 cells; shares compounds with KCNK9 inh; FluxOR thallium flux; inhibition, % at 10 µM; 4,900 tested, 40% active; AID 492997;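 active = thallium signal drop beyond 5 SD of the untreated control mean, on both duplicate plates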;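 note: plate controls were buffer only IC0 wells for no effect and SID17386958 at its maximal inhibitory level for full effect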
# The depositor's hits bear a star; i = inactive; x = no result given. A selection: hits, their analogues and other compounds. The true share with any hit is near 3.7%.
SMILES,Kir21 block,KCNQ1 pot,KCNK9 inh,KCNQ1 inh,KCNK3 block,hERG rescue,KCNK9 inh conf,Kir2-1 spec,KCNK9 uninduced
Cc1ccccc1N1CCN(c2ncnc3scc(-c4cccs4)c23)CC1,0.24,i,-13.6*,i,i,-17.8,44.5%*,i,i
CN(CC(=O)Nc1cccc(F)c1)C(=O)c1ccc(N2CCCCC2)c([N+](=O)[O-])c1,2.69,i,i,i,i,-14.5,x,x,x
COc1ccc(/C=C2\SC(=S)N(NS(=O)(=O)c3ccccc3)C2=O)c(OC)c1,2.51,19*,i,i,i,-8.2,i,i,i
CC(O)(c1ccccc1)c1ccc2ccccc2n1 (stereo not drawn),x,x,x,x,i,x,x,x,x
CC(C)Cn1c(=O)c2c(nc3n2CCCN3CCc2ccccc2)n(C)c1=O,0.34,i,-8.58*,i,i,-18.0,45.5%*,i,i
COC(=O)c1ccc(COc2ccc(/C=C(\C#N)c3nc4ccccc4[nH]3)cc2OC)o1,1.11,i,-8.37*,i,i,-8.0,40.5%*,i,33.5%*
CC1CCN(C(=O)c2ccc3c(Cl)c4c(nc3c2)CCCC4)CC1,0.98,i,i,i,i,-7.3,i,i,i
COc1ccc(NS(=O)(=O)c2cccc3nsnc23)cc1OC,0,i,i,i,i,-3.4,x,x,x
CCCCCCCCCn1c2c(c(=N)c3c1CCC3)CCC2,-15.2*,i,-15.6*,10*,-18.7*,-35.1,62.0%*,87.0%*,42.5%*
CC(CCc1ccccc1)NC(=O)Cc1ccccc1 (stereo not drawn),-1.9,i,i,i,i,-8.3,x,x,x
Cc1ccc(C(C)C)c(OCc2nn(CC(=O)c3ccc(OC(F)F)cc3)c3[n+]2CCCCC3)c1,-2.28,i,-8.38*,9*,i,-27.6,51.0%*,i,i
COc1ccc(N(CCCN2C(=O)c3cccc4cccc(c34)C2=O)C(=O)c2cccs2)cc1,0.43,i,i,i,i,-7.9,x,x,x
Nc1c(Cl)cc(C2=NCCn3nc4cc(C(F)(F)F)ccc4c32)cc1Cl,0.51,8*,-13.1*,i,i,-5.4,58.5%*,i,i
O=C(N/N=C/c1cccnc1)c1ccccc1OCc1cccc(Br)c1,0.15,i,i,i,i,-10.8,x,x,x
COc1cc(N2CCCC2)c(OC)cc1/C=C(/C#N)c1ccc(F)cc1,1.49,i,-11.7*,7*,i,-14.6,50.0%*,i,66.0%*
CCOC(=O)[C@@H]1[C@H]2COc3ccc(Br)cc3[C@@H]2N2C(=O)N(c3ccc(C(F)(F)F)cc3)C(=O)[C@@]12C,-0.92,i,-12.1*,i,i,-5.2,74.0%*,i,41.0%*
CCOCCn1c(CN2CCc3ccccc3C2)nc2c1c(=O)n(C)c(=O)n2C,0.66,i,i,i,i,-6.9,x,x,x
Cc1ccc(-c2nc3ncccc3o2)cc1NC(=O)COc1ccccc1,0.37,i,i,i,i,-3.4,x,x,x
Clc1cccc(Cl)c1CSc1nnc(/C=C/c2ccccc2)o1,-2.07,i,i,i,i,-10.9,i,i,29.0%*
O=C(NCc1ccccc1)c1onc(CSc2ccc(Cl)cc2)c1C(=O)NCC1CC1,0.85,i,i,i,i,-9.7,i,i,i
Cc1cc(C(=O)COC(=O)c2ccccc2O)c(C)n1Cc1cccs1,-0.61,i,i,i,i,-10.8,x,x,x
CCOc1ccc(-c2nnn(CC(=O)N3CCCC(C)C3)n2)cc1 (stereo not drawn),1.25,i,i,i,i,-2.2,x,x,x
CCc1nc(Nc2cc(OC)ccc2OC)c2oc3ccccc3c2n1,1.92,i,i,i,i,-0.6,x,x,x
O=C(COC(=O)c1cc(-c2ccccc2Cl)nc2ccccc12)Nc1ncc(C(F)(F)F)cc1Cl,-0.97,i,i,i,i,-5.7,x,x,x
Cc1c(Cl)cccc1NC(=S)N(CCN(C)C)C(C)c1ccco1 (stereo not drawn),1.75,i,i,i,i,-7.4,i,i,i
SMILES,Kir21 block,KCNQ1 pot,KCNK9 inh,KCNQ1 inh,KCNK3 block,hERG rescue,KCNK9 inh conf,Kir2-1 spec,KCNK9 uninduced
CCn1c2c(c(=N)c3c1CCC3)CCC2,0.12,i,i,i,i,-4.2,x,x,x
Cc1ccc(COc2cccc3c2CCN(Cc2ccc(F)cc2)C3=O)cc1,0.03,i,-10.3*,i,i,-20.7,74.0%*,i,41.0%*
CCOc1ccc(CCNC(=O)COC(=O)CSc2ccc(C)cc2)cc1OCC,x,x,x,x,i,x,x,x,x
O=S(=O)(Nc1cc(Cl)ccc1N1CCCCC1)c1cccs1,-2.55,i,-14.9*,i,i,-11.5,65.0%*,i,i
CCOC(=O)c1cccc(COC(=O)c2cccc(-c3nnc(-c4ccccc4)o3)c2)c1,-0.08,i,-19.1*,i,i,-17.5,68.5%*,i,24.0%*
Cc1cc(C)c(OCC(=O)Nc2ccccc2N2CCOCC2)c(C)c1,-2.02,i,-10.2*,i,-10*,-7.1,i,i,48.5%*
COc1cccc(CNC(=O)CSCc2cnn(-c3ccccc3)c2-n2cccc2)c1OC,-2,i,i,i,i,-17.9,i,31.0%*,i
O=C(CCCc1ccccn1)c1ccc(-c2ccccc2)cc1,x,x,x,x,i,x,x,x,x
Cc1[nH]nc(C(F)(F)F)c1N=NN1CCOCC1,x,x,x,x,i,x,x,x,x
CC(C)(C)c1ccc(OCCCNCc2ccccc2)cc1,-3.77,i,i,i,i,-23.6,x,x,x
COc1ccc(-c2csc(Nc3ccccc3)[n+]2Cc2ccccc2)cc1,0.56,i,-9.39*,i,i,-15.5,45.5%*,i,27.0%*
CCC(C)(C)NC(=O)CN(C(=O)c1csnn1)c1ccccc1-c1ccccc1,0,i,i,i,i,-0.8,x,x,x

# Screening data deposited in PubChem by Johns Hopkins Ion Channel Center.
